Test [1] has as its system Trypanosoma brucei brucei. The test is described as follows: Trypanocidal activity against bloodstream stage of Trypanosoma brucei brucei assessed as inhibition of proliferation after 72 hrs. It is filed as functional, organism-based. The gist of the method: (§1)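 Resazurin viability assay: 2 × 10³ cells/well (MRC5 in MEM + 10% FBS; bloodstream-form T. b. brucei in appropriate medium), compounds 50 μM to 0.5 nM, 37 °C, 5% CO₂ for 69 h, then resazurin 50 μM final for further 4 h; fluorescence read. Concentration giving 50% growth inhibition over 72 h; average of two or more experiments.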

Test [2] in a line: Selectivity ratio, ratio of IC50 for human CDK2/cyclin A to IC50 for Trypanosoma brucei GSK3.
Test [3] has as its target Glycogen synthase kinase-3 (Homo sapiens, UniProt P49840+P49841). The test is described as follows: Inhibition of human GSK3 using biotinylated GSP2 substrate by flashplate assay. It is filed as protein assay.
Test [4] can be described thus: Inhibition of Trypanosoma brucei GSK3 using biotinylated GSP2 substrate by flashplate assay. The gist of the method:
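Radiometric Flashplate assay: 2.5 nM TbGSK3 short, 1 μM biotinylated GSP2, 1 μM ATP plus [γ-33P]-ATP. 10-point titration 30 μM to 0.3 nM final, 1% DMSO. IC50 averaged over two or more experiments; standard GW8510 used for reproducibility (MSR).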

The test system of test [5] is MRC5. The test is described as follows: Cytotoxicity against human MRC5 cells assessed as growth inhibition after 72 hrs. The test is classed as cell-based. Particulars: MRC5, 72 h. In a few lines: as §1
Test [6] has as its target CDK2/Cyclin A2 (Homo sapiens, UniProt P24941). In words: Inhibition of human CDK2/cyclin A using Biotin-C6-PKTPKKAKKL substrate. It is filed as protein-complex assay.
Test [7] is described as follows: Selectivity ratio, ratio of IC50 for human GSK3 to IC50 Trypanosoma brucei GSK3.

A value given as a limit tells only on which side of the number the result lay.

Experimental findings from ChEMBL document CHEMBL3352013, “The design and synthesis of potent and selective inhibitors of Trypanosoma brucei glycogen synthase kinase 3 for the treatment of human african trypanosomiasis” (J Med Chem, 2014) are described below.

For the compound `CO[C@H]1CC[C@H](NC(=O)c2n[nH]cc2NC(=O)c2ccc(F)cc2F)CC1`, the EC50 (commonly the concentration that produces a half-maximal response) in test [1] was 3800 nM; in test [5], 11000 nM. Further, the Ratio IC50 in test [2] came out at 4.2. Further, the IC50 – broadly, the concentration that inhibits the measured activity by half – was below 5 nM in test [3], 53 nM in test [4] and 220 nM in test [6].
Take `CO[C@H]1CC[C@H](NC(=O)c2n[nH]cc2NC(=O)c2ccc(N3CCCC3)cc2)CC1`: the EC50 in test [1] is 2700 nM; in test [5], above 50000 nM. For the same compound, the Ratio IC50 in test [2] stood at 6.8. The results for the IC50 in test [3], in test [4] and in test [6] were below 5 nM, 19 nM and 130 nM, respectively.
On to `COc1cccc(OC)c1C(=O)Nc1c[nH]nc1C(=O)NC1CCCCC1`, for which the EC50 in test [1] stood at 4100 nM; in test [5], 35000 nM. Moreover, the Ratio IC50 in test [2] stood at 1200; in test [7], 50. Also, the results for the IC50 in test [3], in test [4] and in test [6] were 50 nM, 1 nM and 1200 nM, respectively.
With `COc1cc(OC)c(C(=O)Nc2c[nH]nc2C(=O)N[C@H]2CC[C@H](OC)CC2)c(OC)c1`, the EC50 was 5900 nM in test [1] and above 50000 nM in test [5]. The Ratio IC50 is 1000 in test [2] and 30 in test [7]. In addition, the IC50 came to 90 nM in test [3], 3 nM in test [4] and 3100 nM in test [6].
In the case of `CO[C@H]1CC[C@H](NC(=O)c2n[nH]cc2NC(=O)c2cc3ccccn3n2)CC1`, the EC50 turned out to be 1900 nM in test [1] and 1000 nM in test [5]. Besides, the Ratio IC50 in test [2] came out at 0.67. Moreover, the IC50 in test [3] was below 5 nM; in test [4] it was 63 nM; in test [6], 42 nM.
As to `COc1cccc(OC)c1C(=O)Nc1c[nH]nc1C(=O)NCc1ncccc1C`, the EC50 in test [1] and in test [5] was above 50000 nM throughout. The results for the Ratio IC50 in test [2] and in test [7] were above 71 and 6.2, respectively. The half-inhibitory concentration (IC50) in test [3] was 870 nM; in test [4] it was 140 nM; in test [6] it was above 10000 nM.
As to `COc1cccc(OC)c1C(=O)Nc1c[nH]nc1C(=O)NCC1CCCCC1`, the values for the EC50 in test [1] and in test [5] were 7700 nM and above 50000 nM, respectively. In addition, the IC50 in test [4] came to 1 nM.
`CO[C@H]1CC[C@H](NC(=O)c2n[nH]cc2NC(=O)c2ccccc2F)CC1`: the values for the EC50 in test [1] and in test [5] were 400 nM and 1000 nM, respectively. Moreover, the Ratio IC50 in test [7] amounted to 0.25. For the same compound, the IC50 was below 5 nM in test [3], 20 nM in test [4] and 14 nM in test [6].
As for `CO[C@H]1CC[C@H](NC(=O)c2n[nH]cc2NC(=O)c2ccccc2Nc2ccccc2)CC1`, the EC50 in test [1] was determined as 4400 nM; in test [5] it was 35000 nM. Further, the Ratio IC50 in test [7] was found to be 1.8. Further, the results for the IC50 in test [3] and in test [4] were 20 nM and 11 nM, respectively.
For `CO[C@H]1CC[C@H](NC(=O)c2n[nH]cc2NC(=O)c2cc3ccccc3o2)CC1`, the EC50 was found to be 1200 nM in test [1] and 800 nM in test [5]. Besides, the figures for the IC50 in test [3] and in test [4] were below 5 nM and 13 nM, respectively.
In the case of `COc1cccc(OC)c1C(=O)Nc1c[nH]nc1C(=O)O`, the EC50 in test [1] and in test [5] was above 50000 nM each time. The values for the IC50 in test [3], in test [4] and in test [6] were above 10000 nM, above 50000 nM and above 10000 nM, respectively.
As to `COc1cccc(OC)c1C(=O)Nc1c[nH]nc1C(=O)NC1CCC(C)CC1` (mixture of isomers), the results for the EC50 in test [1] and in test [5] were 6700 nM and 45000 nM, respectively. Also, the Ratio IC50 in test [2] is 4800. The results for the IC50 in test [4] and in test [6] were 1 nM and above 4800 nM, respectively.
Regarding `CO[C@H]1CC[C@H](NC(=O)c2n[nH]cc2NC(=O)c2ccc(OC(F)F)cc2)CC1`, the EC50 in test [1] worked out at 1100 nM; in test [5], 2500 nM. In addition, in test [2], the Ratio IC50 came out at 17. Also, the values for the IC50 in test [3], in test [4] and in test [6] were below 5 nM, 16 nM and 270 nM, respectively.
Turning to `CO[C@H]1CC[C@H](NC(=O)c2n[nH]cc2NC(=O)c2ccccc2C(F)(F)F)CC1`, the EC50 turned out to be 2300 nM in test [1] and 3300 nM in test [5]. Also, in test [2], the Ratio IC50 came to 5.6. Moreover, the figures for the half-maximal inhibitory concentration (IC50) in test [3], in test [4] and in test [6] were below 13 nM, 18 nM and 100 nM, respectively.
With `COc1cccc(OC)c1C(=O)Nc1c[nH]nc1C(=O)NC1CC2CCC1C2` (stereo unspecified), the EC50 in test [1] is 16000 nM; in test [5], above 50000 nM. Besides, the Ratio IC50 in test [2] was above 560. The results for the IC50 in test [4] and in test [6] were 18 nM and above 10000 nM, respectively.
With `COc1cccc(OC)c1C(=O)Nc1c[nH]nc1C(=O)NC1CC1`, the EC50 in test [1] was 19000 nM; in test [5], above 50000 nM. The Ratio IC50 in test [7] is 18. For the same compound, the concentration for half-maximal inhibition (IC50) in test [3] was 220 nM; in test [4], 12 nM; in test [6] it was above 10000 nM.
In the case of `CO[C@H]1CC[C@H](NC(=O)c2n[nH]cc2NC(=O)c2ccccc2Nc2cccc(C)c2C)CC1`, the EC50 is 5800 nM in test [1] and 16000 nM in test [5]. Moreover, in test [7], the Ratio IC50 stood at 0.45. For the same compound, the figures for the IC50 in test [3] and in test [4] were 30 nM and 66 nM, respectively.
On to `CCCCCNC(=O)c1n[nH]cc1NC(=O)c1c(OC)cccc1OC`, for which the EC50 was 7300 nM in test [1] and above 50000 nM in test [5]. In addition, the Ratio IC50 in test [2] stood at 4800. The IC50 worked out at 100 nM in test [3], 1 nM in test [4] and 4800 nM in test [6].
As for `CO[C@H]1CC[C@H](NC(=O)c2n[nH]cc2NC(=O)c2cnc3ccccn23)CC1`, the EC50 in test [1] came out at 2600 nM; in test [5], 5900 nM. Also, the Ratio IC50 in test [2] turned out to be 1.6. Further, the results for the IC50 in test [3], in test [4] and in test [6] were below 5 nM, 94 nM and 150 nM, respectively.
For `CO[C@H]1CC[C@H](NC(=O)c2n[nH]cc2NC(=O)c2cc(Cl)cc(Cl)c2)CC1`, the values for the EC50 in test [1] and in test [5] were 9600 nM and 13000 nM, respectively. Moreover, the Ratio IC50 in test [2] is 11. Moreover, the values for the IC50 in test [3], in test [4] and in test [6] were below 5 nM, 57 nM and 630 nM, respectively.
Turning to `COc1ccccc1C(=O)Nc1c[nH]nc1C(=O)N[C@H]1CC[C@H](OC)CC1`, the EC50 in test [1] worked out at 900 nM; in test [5], 1500 nM. Also, in test [2], the Ratio IC50 was 25. Moreover, the IC50 is below 13 nM in test [3], 4 nM in test [4] and 100 nM in test [6].
With `CO[C@H]1CC[C@H](NC(=O)c2n[nH]cc2NC(=O)c2ccc(N3CCN(C)CC3)cc2)CC1`, the half-maximal effective concentration (EC50) in test [1] amounted to 2000 nM; in test [5] it was 20000 nM. For the same compound, the Ratio IC50 in test [2] amounted to 14. Also, the IC50 in test [3] is below 5 nM; in test [4], 70 nM; in test [6], 1000 nM.
As for `CO[C@H]1CC[C@H](NC(=O)c2n[nH]cc2NC(=O)c2cc(F)cc(F)c2)CC1`, the EC50 in test [1] is 2600 nM; in test [5], 600 nM. Moreover, the Ratio IC50 in test [2] worked out at 3.5. For the same compound, the IC50 was below 5 nM in test [3], 24 nM in test [4] and 83 nM in test [6].
`COc1cccc(OC)c1C(=O)Nc1c[nH]nc1C(=O)NCCCOC(C)C`: the EC50 in test [1] is 6600 nM; in test [5], above 50000 nM. Besides, the Ratio IC50 in test [2] is above 10000. The results for the IC50 in test [4] and in test [6] were 1 nM and above 10000 nM, respectively.
